HTRA1 inh – inhibitors of human serine peptidase HTRA1; Q92743; recombinant HTRA1, FP-rhodamine activity-based probe, fluorescence polarization; inhibition, % at 5.96 µM; actives 0.5% (n = 340,000); in the data active = inhibition above about 36%
SIAE primary – blocks human sialic acid acetylesterase; Q9HAT2; SIAE FP-Rh probe binding, fluorescence polarization; inhibition, % at 9.66 µM; actives 0.69% (n = 370,000); AID 1053197;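 active = inhibition above a cutoff: mean of compounds within the control limits plus 3 SD of those, cut at about 17% in these data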
PRMT1 inh – inhibitors of human PRMT1; Q99873; recombinant PRMT1, activity-based probe fluorescence polarization; inhibition, % at 2.79 µM; actives 1.3% (n = 370,000);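 active = inhibition above about 21% made by adding two undisclosed values, limit read from the data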
Target sequence (Q99873 whole entry, looked up): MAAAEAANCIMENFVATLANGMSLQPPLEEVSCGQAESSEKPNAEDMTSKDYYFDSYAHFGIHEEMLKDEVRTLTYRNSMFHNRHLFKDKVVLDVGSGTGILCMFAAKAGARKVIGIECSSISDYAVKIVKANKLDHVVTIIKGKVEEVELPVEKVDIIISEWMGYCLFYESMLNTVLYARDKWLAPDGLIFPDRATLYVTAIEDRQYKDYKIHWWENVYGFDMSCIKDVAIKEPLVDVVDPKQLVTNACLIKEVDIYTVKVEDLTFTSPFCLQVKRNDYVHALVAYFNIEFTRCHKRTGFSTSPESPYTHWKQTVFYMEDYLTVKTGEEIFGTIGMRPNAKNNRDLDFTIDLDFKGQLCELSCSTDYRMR
rCAG RNA binder – r(CAG) repeat RNA binding; TO-PRO-1 dye displacement fluorescence; inhibition, % at 3 µM; actives 1.3% (n = 370,000); AID 651821;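 active = inhibition above the plate cutoff, the mean of all test compounds on that plate plus 3 SD, cut at about 35% in these data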;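 note: higher means more dye released from RNA so lower well fluorescence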
ABHD4 inh – inhibits mouse alpha/beta hydrolase domain 4; Q8VD66; purified mABHD4, FP-Rh probe fluorescence polarization; inhibition, % at 8.92 µM; actives 0.54% (n = 370,000);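 active = inhibition exceeding the mean over every tested compound plus 3 SD, cut at about 30% in these data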
Target sequence (Q8VD66 whole entry, looked up, the tested form may be a part): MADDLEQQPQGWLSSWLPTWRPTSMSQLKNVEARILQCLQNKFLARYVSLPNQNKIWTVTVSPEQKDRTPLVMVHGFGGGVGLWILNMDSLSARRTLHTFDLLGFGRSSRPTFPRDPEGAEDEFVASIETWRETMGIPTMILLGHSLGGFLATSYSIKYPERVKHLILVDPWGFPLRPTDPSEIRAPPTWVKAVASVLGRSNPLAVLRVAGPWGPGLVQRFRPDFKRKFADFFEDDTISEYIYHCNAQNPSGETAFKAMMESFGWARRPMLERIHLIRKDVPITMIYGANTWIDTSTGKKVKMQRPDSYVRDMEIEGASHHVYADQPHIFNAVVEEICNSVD
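Test system: mABHD4 protein; Read-out basis: % inhibition; Incubation: 45 min + 60 min at 25 °C; Repeats: single replicate; Technique: fluorescence polarization with parallel and perpendicular emission, 525/598 nm; Compound: 8.92 µM, single dose; Benchmarks: full inhibition S159A mutant plus DMSO, zero as sample-well median.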
HTRA1 conf – HTRA1 (human) inhibition, confirmation | actives 66% (n = 1,600) | inhibition, % at 5.96 µM | AID 540248 | shares compounds with HTRA1 inh | recombinant HTRA1, FP-rhodamine activity-based probe, fluorescence polarization;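 active = mean inhibition over three repeats above a set limit taken from the earlier primary screen, cut at about 37% in these data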;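 note: inhibitors block probe binding so polarization drops and inhibition rises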
rCAG bind conf – r(CAG) RNA repeat binding, confirmation; shares compounds with rCAG RNA binder; TO-PRO-1 dye displacement fluorescence; inhibition, % at 3 µM; actives 70% (n = 4,300); AID 652065;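 active = inhibition above a per-plate cutoff, the mean inhibition of sample wells plus 3 SD, cut at about 35% in these data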;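 note: loss of TO-PRO-1 fluorescence as compound displaces dye from 1x1 AA loop RNA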
DNA CAG counter – disrupts DNA CAG TO-PRO-1 complex, flagging rCAG hits; AID 652068; d(CAG) DNA oligo TO-PRO-1 dye displacement, fluorescence; inhibition, % at 3 µM; shares compounds with rCAG RNA binder; actives 94% (n = 4,300);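 active = inhibition above its plate's cutoff, the mean test-well inhibition plus 3 SD, cut at about 4.8% in these data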;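 note: hits displace the dye from DNA and so lower well fluorescence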
DNA CAG DR – DNA CAG dye complex inhibition, dose response counter-screen | shares compounds with rCAG RNA binder | DNA CAG/GTC duplex TO-PRO-1 dye displacement fluorescence | IC50, µM | actives 20% (n = 250); in the data active = IC50 below about 10 µM
PRMT1 inh conf – PRMT1 (human) inhibition, FP confirmation | recombinant His-PRMT1, activity-based probe fluorescence polarization | inhibition, % at 2.79 µM | actives 42% (n = 3,300) | shares compounds with PRMT1 inh;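 active = mean inhibition across replicates above the hit cutoff derived for the earlier primary screen, cut at about 22% in these data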
mABHD4 conf – ABHD4 (mouse) inhibition, FP confirmation; shares compounds with ABHD4 inh; purified mABHD4, FP-Rh probe fluorescence polarization; inhibition, % at 8.92 µM; actives 55% (n = 1,800); AID 720658;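 active = mean inhibition across replicates above the hit cutoff set in the primary screen, cut at about 30% in these data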
Each line names hits and unclear results; the compound was inactive in the other large screens (follow-up assays come after a bar, where shown). Rows were chosen to be rich in hits. Some 3.3% of all compounds tested hit in one or more screens of this group.

Cc1c2ccccc2nc2c(F)c(NCCO)c(F)c(F)c12	HTRA1 inh 67, PRMT1 inh 27, ABHD4 inh 58 | HTRA1 conf inactive | mABHD4 conf 52
CC(C)CNc1cccc2c1S(=O)(=O)N[C@@H](CC(C)C)CO2	none (no result: HTRA1 inh)
CCOC(=O)c1c(N)sc(=S)c2c1CCC2	HTRA1 inh 38, PRMT1 inh 27, rCAG RNA binder 36, ABHD4 inh 42 | HTRA1 conf inactive | rCAG bind conf 54 | DNA CAG counter 23 | DNA CAG DR inactive | PRMT1 inh conf inactive | mABHD4 conf inactive
Cc1c(CCC(=O)NCC(=O)O)c(=O)oc2cc3occ(-c4ccccc4)c3cc12	none
Nc1ccc(N(c2ccccc2)c2ccc(N)cc2)cc1	HTRA1 inh 65, ABHD4 inh 39 | HTRA1 conf 54 | mABHD4 conf 48
CCn1c(C)nc2cc(C(=O)NN=C(C)c3ccc(C#N)cc3)ccc21	none
O=C(/C=C/c1ccccc1)c1cc(Br)ccc(=O)c1O	HTRA1 inh 58, PRMT1 inh 34, rCAG RNA binder 51, ABHD4 inh 37 | HTRA1 conf 65 | rCAG bind conf 41 | DNA CAG counter 17 | PRMT1 inh conf 28 | mABHD4 conf inactive
O=C(c1ccccc1)c1ccc(O)c(O)c1O	HTRA1 inh 68, ABHD4 inh 39 | HTRA1 conf 79 | mABHD4 conf inactive
Cc1ccc2c(c1)c1c3n2CCN(C(=O)CN2CCN(C)CC2)C3CCC1 (stereo unspecified)	none
N#C/C(N=Nc1ccccc1O)=N\Nc1ccccc1O	HTRA1 inh 68, rCAG RNA binder 57, ABHD4 inh 67 | HTRA1 conf 71 | rCAG bind conf 74 | DNA CAG counter 29 | mABHD4 conf 110
CC(C)CN(C(=O)COC(=O)CNC(=O)c1sc2ccccc2c1Cl)C1CCS(=O)(=O)C1 (stereo unspecified)	none
Cc1cc(C)c(NS(=O)(=O)c2ccccc2)c(C)c1	none
O=C(COC(=O)C1COc2ccccc2O1)NC1CCS(=O)(=O)C1 (stereo unspecified)	none
COC(=O)Nc1sc2c(c1C(N)=O)CCCCCC2	none
CCCCCC(=O)Nc1nc(C)c(-c2csc(Nc3cc(OC)ccc3OC)n2)s1	HTRA1 inh 42, ABHD4 inh 44 | HTRA1 conf inactive | mABHD4 conf 56
COc1ccc(N(CC(=O)NCc2ccco2)S(=O)(=O)c2ccc(C)cc2)cc1OC	none
CCN(CC)c1ccc(C(=C2C=CC(=[N+](CC)CC)C=C2)c2ccc(N(CC)CC)cc2)cc1	HTRA1 inh 83, SIAE primary 40, ABHD4 inh 110 | HTRA1 conf 86 | mABHD4 conf 125
Cc1ccc(Cc2c(-c3cccc(Cl)c3)nc3ccc(C)cn23)cc1	none (no result: HTRA1 inh)
Cc1cccc2sc(NNC(=O)c3cc(=O)c4ccccc4o3)nc12	HTRA1 inh 38, rCAG RNA binder 54, ABHD4 inh 30 | HTRA1 conf 64 | rCAG bind conf 78 | DNA CAG counter 35 | mABHD4 conf 44
COc1ccc(C(=O)Oc2c(OC)cc(C(=S)N3CCOCC3)cc2OC)cc1OC	none
O=C(Cn1c(=O)n(Cc2ccco2)c(=O)c2c3c(sc21)CCCC3)Nc1ccccc1	none
Cc1ccc(NC(=O)C2(C)CCN2C(=O)c2ccccc2CCc2ccccc2)cc1C (stereo unspecified)	none (no result: HTRA1 inh)
C=CCNC(=O)NCC1CCN(Cc2ccc(OC)cc2)CC1	none (no result: HTRA1 inh)
O=C(Nc1ccccc1)c1c(F)c(F)c(F)c(F)c1F	none
COc1cccc(/C=N/NC(=O)c2c(C)nc3ccc(Cl)cn23)c1O	HTRA1 inh 62, ABHD4 inh 35 | HTRA1 conf 65 | mABHD4 conf 55
C#CCN(Cc1ccco1)C(=O)c1nnc2c3ccccc3n(S(=O)(=O)c3ccccc3)c2n1	none (no result: HTRA1 inh)
CCCCC(=O)Nc1ccc(C(N)=O)cc1	none
Cc1ccc(C)c(N=Cc2cc3c(cc2[N+](=O)[O-])OCO3)c1	HTRA1 inh 48, SIAE primary 27, PRMT1 inh 22, ABHD4 inh 50 | HTRA1 conf inactive | mABHD4 conf 45
Oc1ccc(C2C[C@H]3CC[C@@H]2C3)cc1O (stereo partly specified)	HTRA1 inh 51, ABHD4 inh 30 | HTRA1 conf 76 | mABHD4 conf inactive
CCn1c(C)cc(/C=C2/NC(=O)N(Cc3ccccc3F)C2=O)c1C	none
O=S(c1ccccc1O)S(=O)c1ccccc1O (stereo unspecified)	HTRA1 inh 40, PRMT1 inh 88, rCAG RNA binder 72, ABHD4 inh 37 | HTRA1 conf inactive | PRMT1 inh conf 95 | mABHD4 conf 34
NC(=O)NC(=O)C(Nc1ccc(N2CCCCC2)cc1)c1ccccc1 (stereo unspecified)	HTRA1 inh 52, ABHD4 inh 40 | HTRA1 conf inactive | mABHD4 conf inactive
COc1ccc(-c2nc3ccccn3c2Cl)cc1	none
CC(C)c1ccc(CNc2ccc(N3CCOCC3)cc2)cc1	HTRA1 inh 57, ABHD4 inh 30 | HTRA1 conf inactive | mABHD4 conf inactive
O=C(N[C@@H](Cc1cccnc1)C(=O)N1CCC[C@H]1C(=O)NCc1ccccc1)c1ccccc1	none (no result: HTRA1 inh)
O=C1c2ccccc2C(=O)c2c1cccc2N1CCCC1	HTRA1 inh 45, ABHD4 inh 33 | HTRA1 conf 49 | mABHD4 conf 57
CCOc1ccc(-n2c(COc3ccc(C)cc3)nnc2SCC(=O)c2ccc3ccccc3c2)cc1	none (no result: HTRA1 inh)
Cc1ccccc1CN1CCCCC(NC(=O)c2cccc(C(F)(F)F)c2)C1=O (stereo unspecified)	none (no result: HTRA1 inh)
O=[N+]([O-])c1ccc(O)c(C=Nc2ccc3c(c2)OCO3)c1	none
Cc1c(/C=N/NC(N)=O)c2ccccn2c1C(=O)c1ccc(F)cc1	none
Nc1ccc(N=Nc2ccccc2)c2cccnc12	HTRA1 inh 43, ABHD4 inh 30 | HTRA1 conf 44 | mABHD4 conf 55
CC(OC(=O)c1cccc(NS(C)(=O)=O)c1)C(=O)Nc1ccc2c(c1)OCO2 (stereo unspecified)	none
CCCCOCCCNC(=O)C[C@H]1C[C@@]2(C(=O)OC)C(=C[C@H](C(C)(C)C)O[C@@H]2C)N(Cc2cccc3ccccc23)C1=O	none (no result: HTRA1 inh)

Compound activity from PubChem.
